The list is not random: actives were taken first. Their share in the collection is about 9.8%.
Calpain2 inh – inhibitors of pig calpain II, primary screen, biochemical, fluorogenic peptide substrate, 1536-well | inhibition, % at 16 µM | AID 1236, 2008 | purified calpain II, 30 min | 0.37% of 220,000 active;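 active = inhibition above about 50%, limit read from the data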
Lmaj promast – Leishmania major promastigote growth inhibition, primary screen | 9% of 200,000 active | inhibition, % at 10 µM | Leishmania major promastigotes, resazurin fluorescence viability; in the data active = inhibition above about 50%;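 note: promastigotes grown with compound for 44 hours at 28 °C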
Rad51 HR inh – human RAD51 strand exchange inhibitors, primary screen, biochemical, fluorescence; 0.085% of 200,000 active; hRad51 DNA strand exchange, fluorescence dequenching; inhibition, % at 10 µM; DNA repair protein RAD51 homolog 1 (Homo sapiens), Q06609; AID 1385, 2008;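 active = inhibition above 40% at the single screening dose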
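Test system: preformed human Rad51 ssDNA filaments; also added: Donor/quencher-labelled 47-bp dsDNA substrate; doses: 10 µM final, single point; times: 37 °C 15-min filament assembly, 30-min compound preincubation, 15-min exchange; detection: FRET fluorescence dequenching, excitation 485 nm, emission 520 nm; read-out basis: Fluorescence-based percent inhibition, control- and blank-normalised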
WT yeast gro inh – growth inhibition of WT strain, primary screen, mitochondrial fusion inhibitor project, WT and mutant strains, chemical genetic. mitochondrial fusion phenotypic screen. inhibition, % at 10 µM. 2.1% of 190,000 active. AID 1362, 2008; in the data active = inhibition above about 58%; tested in S. cerevisiae
PMI activator – activators of human PMI, primary screen, biochemical, fluorescence intensity, near-Km mannose 6-phosphate. Mannose-6-phosphate isomerase (Homo sapiens), P34949. purified human PMI, coupled resazurin fluorescence, 20 min; hits give high values; 1 = vehicle control, 0 substrate-free wells. activation factor at 20 µM. 0.005% of 190,000 active. AID 1214, 2008;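 active = activation factor of 2 or more at 20 µM, relative to plate controls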
Target sequence (P34949 whole entry, looked up): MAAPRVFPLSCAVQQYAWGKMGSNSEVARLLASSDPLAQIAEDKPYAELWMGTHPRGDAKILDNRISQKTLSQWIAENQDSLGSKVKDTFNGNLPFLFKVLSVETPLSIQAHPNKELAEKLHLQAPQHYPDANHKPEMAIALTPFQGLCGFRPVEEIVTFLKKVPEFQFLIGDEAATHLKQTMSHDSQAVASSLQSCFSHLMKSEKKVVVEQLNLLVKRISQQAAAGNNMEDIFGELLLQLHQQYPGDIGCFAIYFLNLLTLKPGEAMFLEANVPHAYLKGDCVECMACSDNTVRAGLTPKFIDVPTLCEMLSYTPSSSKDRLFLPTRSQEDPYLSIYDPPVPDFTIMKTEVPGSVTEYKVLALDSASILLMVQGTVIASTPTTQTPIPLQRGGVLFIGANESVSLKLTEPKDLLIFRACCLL
PMI act satM6P – human PMI activators, high substrate, primary screen, biochemical, fluorescence intensity, near-saturating mannose 6-phosphate | AID 1216, 2008 | coupled PMI enzyme assay, resazurin fluorescence, 20 min; hits give high values; 1 = untreated enzyme, 0 = substrate-free blank | activation factor at 20 µM | 0.34% of 190,000 active;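 active = activation factor of 2 or more at 20 µM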
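Technique: Diaphorase-driven resazurin-to-resorufin fluorescence, excitation 544, emission 590 nm | Assay system: Human PMI in coupled enzyme assay | Times: Enzyme reaction with compound 20 min at room temperature | Medium: HEPES-buffered pH 7.4 with magnesium and detergent | Reagent: Mannose-6-phosphate 1.0 mM (near-saturating) plus 0.22 mM NADP+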
A number is an active result; – = inactive; · = no result given.

SMILES	Calpain2 inh	Lmaj promast	Rad51 HR inh	WT yeast gro inh	PMI activator	PMI act satM6P
O=C(C[n+]1cccc2ccccc21)c1ccccc1	–	–	–	–	–	–
CCn1cc(CN2CCc3c([nH]c4ccccc34)C2c2ccc(F)c(OC)c2)c(C)n1 (stereo not drawn)	–	–	–	–	–	–
CC1=C(CC[C@@H](C)CO)OC2CC3C4CCC5CC(O)CCC5(C)C4CC(=O)C3(C)C12 (stereo partly drawn)	·	·	–	·	·	·
CCc1ccccc1NC(=O)CSc1ccsc1[N+](=O)[O-]	–	–	–	–	–	–
CC1CC(C)CN(S(=O)(=O)c2ccc(C(=O)Nc3nnc(-c4cccs4)o3)cc2)C1 (stereo not drawn)	–	100	·	–	–	–
O=C(Nc1ccc(N2CCCC2)c(Cl)c1)c1ccc([N+](=O)[O-])cc1	–	–	·	–	–	–
O=C(Cn1nnc(-c2ccccc2Cl)n1)N/N=C/c1ccc(-c2cccc(Cl)c2)o1	–	–	·	–	–	–
COc1ccc(-c2ocnc2C(=O)NCc2nn(-c3ccccc3)nc2C)cc1	–	·	–	·	·	·
CCCn1nc(NC(=O)C2CCCO2)c2cc3cccc(C)c3nc21 (stereo not drawn)	–	·	·	·	·	·
Cc1cc(CNCc2cn(C)nc2-c2ccc(Oc3ccccc3)cc2)on1	–	60	–	–	–	–
O=P(OC1CCCCC1)(OC1CCCCC1)C(O)c1ccc(Cl)cc1Cl (stereo not drawn)	–	52	–	–	–	–
CCOc1ccc(-n2ccnc2SCC(=O)Nc2cc(C)on2)cc1	–	–	–	–	–	–
COc1cccc(/C=C/C(=C2/C(=O)N(c3ccccc3)N=C2C)c2ccccc2)c1OC	–	94.7	–	–	–	–
CC(C)CCNCC(O)CON=C1c2ccccc2-c2ccccc21 (stereo not drawn)	–	88.4	–	–	–	–
O=C(Nc1cccc([N+](=O)[O-])c1)C1CC(=O)N(C2CCCCC2)C1 (stereo not drawn)	–	–	–	–	–	–
OCC1(Cc2cccc(Cl)c2)CCCN(Cc2cnn(-c3ccccc3)c2)C1 (stereo not drawn)	–	85	–	–	–	–
CC(C)CNC(=S)N(Cc1ccco1)Cc1cc2cc3c(cc2[nH]c1=O)OCCO3	–	88	·	–	–	–
O=C(NC(c1ccccc1)C(Cl)(Cl)Cl)c1ccccc1 (stereo not drawn)	–	–	–	–	–	–
CC(C)(C)NC(=O)CN(c1cccc([N+](=O)[O-])c1)S(=O)(=O)c1ccccc1	–	–	–	–	–	–
O=[N+]([O-])c1cc([N+](=O)[O-])c2c(=Nc3ccccc3)n(-c3ccccc3)n(O)c2c1	–	100	–	–	–	–
CCc1ccc(NC(=O)C(C)OC(=O)c2cccc(S(=O)(=O)N3CCc4ccccc4C3)c2)cc1 (stereo not drawn)	–	89	–	–	–	–
NS(=O)(=O)c1ccc(CCNC(=O)COC(=O)CC(c2ccccc2)c2ccccc2)cc1	–	–	–	–	–	–
CCOC(=O)c1cccc(NC(=O)c2c(NCc3ccccc3)[nH]c(=O)[nH]c2=O)c1	·	·	–	·	·	·
COc1cc(OC)cc(N2C(=O)CSCC2=O)c1	–	·	–	·	·	·
CC(C)(C)c1ccccc1NC(=S)NCc1ccccc1	–	–	–	63	–	–
SMILES	Calpain2 inh	Lmaj promast	Rad51 HR inh	WT yeast gro inh	PMI activator	PMI act satM6P
Cc1ccc(Cn2c(Cc3ccccc3)nc3ccccc32)cc1	–	–	–	71	–	–
CC(C)N(CCNCC(O)COc1ccc(C(C)(C)c2ccccc2)cc1)C(C)C (stereo not drawn)	–	93.7	–	–	–	–
COc1ccc(Cc2nnc(NC(=O)CSc3ccccc3)s2)cc1OC	–	51	–	–	–	–
O=C(Oc1cccc2cccnc12)c1cccc(N2C(=O)C3C4CCC(C4)C3C2=O)c1 (stereo not drawn)	–	97	–	–	–	–
O=C(CC1C(=O)NCCN1Cc1ccccc1C(F)(F)F)NCCn1cccn1 (stereo not drawn)	–	–	–	–	–	–
CCOc1ccc(-c2[nH]ncc2-c2ccc(OC)c(OC)c2)c(O)c1	–	–	–	–	–	–
CCCCNC(=O)COC(=O)c1ccc(N(C)C)cc1	–	–	–	–	–	–
CCOC(=O)CN1C(=O)N[C@@H](c2ccco2)C(C(=O)OC)=C1C	·	·	–	·	·	·
O=C(Nc1ccc(Cl)cc1)N(Cc1nc2ccccc2c(=O)[nH]1)Cc1cccs1	–	85	–	–	–	–
COc1cc(C(=O)Nc2cccc3cccnc23)cc(OC)c1OC	–	–	–	–	–	–
COC(=O)c1cc(OC)c(OC)cc1NC(=S)N1CCC(C(N)=O)CC1	–	–	–	–	–	–
CCC1(c2ccc(Cl)cc2)NC(=S)N(c2ccc(C)cc2)N1 (stereo not drawn)	–	–	–	67.8	–	–
O=C1c2[nH]nc(-c3ccccc3O)c2C(c2ccccc2)N1Cc1ccco1 (stereo not drawn)	–	78	–	–	–	–
CN1CCN(Cc2nc3ccccc3c(=O)n2Cc2nc(-c3ccc([N+](=O)[O-])cc3)cs2)CC1	–	100.5	–	–	–	–
OC1(c2cccc(C(F)(F)F)c2)CCN(c2ncnc3c2[nH]c2ccc(F)cc23)CC1	–	88	·	–	–	–
COc1ccc(NC(=O)C(c2ccccc2)N(C)C(=O)c2ccc(=O)[nH]c2)cc1 (stereo not drawn)	–	–	–	–	–	–
FC(F)(F)c1cccc(NC(=S)NCC2COc3ccccc3O2)c1 (stereo not drawn)	–	51	–	89	–	–
CCN1CCN(C2=C(Cl)C(=O)N(Cc3ccccc3)C2=O)CC1	–	92.0	–	–	–	–
COc1ccc(NC(=O)c2cc(C)nc3ccccc23)cc1S(=O)(=O)Nc1ccccc1Cl	–	–	·	–	–	–
CC(CN1CCN(Cc2ccccc2)CC1)OC(=O)c1ccco1 (stereo not drawn)	–	·	–	·	·	·
CCOc1ccc(NC(=S)Nc2cc(OC)c(Cl)cc2OC)cc1	–	–	–	–	–	–
COCCCNC(=O)c1cc2c(=O)n3cc(C)ccc3nc2nc1NCC1CCCO1 (stereo not drawn)	–	–	–	–	–	–
CCCCC(=O)Nc1ccc(C(=O)Nc2ccc(S(=O)(=O)Nc3nccc(C)n3)cc2)cc1	–	78.2	–	–	–	–
Cc1cc(C)[n+](C)n1CC(O)Cn1c2ccccc2c2ccccc21 (stereo not drawn)	–	–	–	–	–	–
O=C(Nc1c(S(=O)(=O)c2ccc(Cl)cc2)csc1Br)c1ccccc1Cl	–	·	–	·	·	·
CCOC(=O)c1oc2ccc(S(=O)(=O)n3nc(-c4ccccc4)cc3N)cc2c1C	–	97	–	–	–	–
CCn1cc(C(=O)NCCc2ccccc2)c(=O)c2cc(F)c(N3CCN(C)CC3)cc21	–	97	–	62	–	–
Brc1ccc(-c2cnco2)cc1	–	–	–	–	–	–

Compound activity from PubChem.
